One block for each compound: values may come before it. Activity calls are given as the source filed them. The calls are words filed in the database; no cut-off is given here.
Tests used:
Rattus norvegicus [1] = assay: Antiinflammatory activity in Wistar rat assessed as inhibition of FCA-induced paw edema at 2.04 mg/kg, po administered on days 13 post FCA-challenge measured up to days 28 relative to control; assay type: functional
How it was run: (§1)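 Male Wistar rats (200–250 g), n = 6 per group. Complete Freund's adjuvant, 0.1 ml, injected sub-plantar into left hind paw on day 1. Oral dosing as 0.25% sodium CMC suspension, days 13–28. Body weight, joint diameter (digital vernier caliper) and paw volume (plethysmometer) recorded on days 0, 3, 7, 12, 15, 19, 21 and 28. Edema inhibition = 1 − (Vt/Vc) × 100, using mean relative paw-volume change versus arthritic controls. Mean ± SEM; two-way ANOVA with Bonferroni post test.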

Rattus norvegicus [2] = assay: Antiarthritic activity against FCA-induced arthritis in Wistar rat assessed as reduction in joint diameter at 2.04 mg/kg, po administered from day 13 post FCA-challenge measured up to day 28 relative to control; assay type: functional, organism-based; design: dose 2.04 mg/kg; how it was run: as §1
Rattus norvegicus [3] = assay: Antiarthritic activity against FCA-induced arthritis in Wistar rat assessed as increase in body weight at 2.04 mg/kg, po administered from day 13 post FCA-challenge measured after 28 days relative to control; assay type: functional, organism-based; design: dose 2.04 mg/kg; how it was run: as §1
Rattus norvegicus [4] = assay: Gastrointestinal toxicity against fasted Wistar rat assessed as ulcer index at 20.4 mg/kg, po (reference value: 1.78 +/- 0.6); assay type: organism-based; design: dose 20.4 mg/kg, route oral; conditions: in vivo
Rattus norvegicus [5] = assay: Antiarthritic activity in Wistar rat assessed as inhibition of FCA-induced subcutaneous inflammation of tibio-torsal joint at 2.04 mg/kg, po administered on day 13 post FCA-challenge measured on day 28 by hematoxylin and eosin staining method relative to control; assay type: functional, organism-based; design: dose 2.04 mg/kg
How it was run: (§2)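 Male Wistar rats, arthritis induced by sub-plantar FCA and oral dosing on days 13–28. Animals sacrificed on day 28. Ankle joints fixed 24 h in 10% buffered formalin, decalcified in 5% formic acid, paraffin-embedded and sectioned at 5 μm. H&E-stained sections read by light microscopy for synovial hyperplasia, pannus, joint-space destruction, inflammatory cell infiltration and synovitis.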

Rattus norvegicus [6] = assay: Antiarthritic activity in Wistar rat assessed as inhibition of FCA-induced subcutaneous inflammation of tibio-torsal joint at 5 mg/kg, po administered on day 13 post FCA-challenge measured on day 28 by hematoxylin and eosin staining method relative to control; assay type: functional, organism-based; design: dose 5 mg/kg; how it was run: as §2
Rattus norvegicus [7] = assay: Antiinflammatory activity in Wistar rat assessed as inhibition of FCA-induced paw edema at 5 mg/kg, po administered on days 13 post FCA-challenge measured up to days 28 relative to control; assay type: functional; how it was run: as §1
Rattus norvegicus [8] = assay: Antiarthritic activity against FCA-induced arthritis in Wistar rat assessed as reduction in joint diameter at 5 mg/kg, po administered from day 13 post FCA-challenge measured from day 15 to day 28 relative to control; assay type: functional, organism-based; design: dose 5 mg/kg; how it was run: as §1
Rattus norvegicus [9] = assay: Antiarthritic activity against FCA-induced arthritis in Wistar rat assessed as increase in body weight at 5 mg/kg, po administered from day 13 post FCA-challenge measured after 28 days relative to control; assay type: functional, organism-based; design: dose 5 mg/kg; how it was run: as §1
[10] = n-octanol-phosphate buffer distribution coefficient, log P of the compound at pH 7.4; assay type: physicochemical
How it was run: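 Shake-flask partitioning between n-octanol and phosphate buffer pH 7.4, with UV spectrophotometric quantification.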

Rattus norvegicus [11] = assay: Gastrointestinal toxicity against fasted Wistar rat assessed as ulcer index at 50 mg/kg, po (reference value: 1.78 +/- 0.6); assay type: organism-based; design: dose 50 mg/kg, route oral; conditions: in vivo
Rattus norvegicus [12] = assay: Antiinflammatory activity in Wistar rat assessed as inhibition of FCA-induced paw edema at 6.8 mg/kg, po administered on days 13 post FCA-challenge measured up to days 28 relative to control; assay type: functional; how it was run: as §1
Rattus norvegicus [13] = assay: Antiarthritic activity against FCA-induced arthritis in Wistar rat assessed as reduction in joint diameter at 6.8 mg/kg, po administered from day 13 post FCA-challenge measured up to day 28 relative to control; assay type: functional, organism-based; design: dose 6.8 mg/kg; how it was run: as §1
Rattus norvegicus [14] = assay: Antiarthritic activity against FCA-induced arthritis in Wistar rat assessed as increase in body weight at 6.8 mg/kg, po administered from day 13 post FCA-challenge measured after 28 days relative to control; assay type: functional, organism-based; design: dose 6.8 mg/kg; how it was run: as §1
[15] = Chemical stability in HCl buffer up to 3 hrs at pH 1.2; assay type: physicochemical; conditions: pH 1.2, 3 h
How it was run: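 10 mg prodrug in 100 ml HCl buffer pH 1.2, held at 37 ± 1 °C with occasional stirring. 5 ml aliquots withdrawn over 0–180 min, each replaced with fresh buffer. Samples read directly by UV at 232 nm (intact prodrug) and 259 nm (released diacerein). Triplicate runs.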

[16] = Prodrug conversion in phosphate buffer assessed as diacerein released after 30 mins at pH 7.4; assay type: physicochemical; conditions: pH 7.4, 0.5 h
How it was run: (§3)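 Same procedure in phosphate buffer pH 7.4 at 37 °C, followed over 4.5 h. UV read at 230 nm (prodrug remaining) and 258 nm (diacerein released). First-order rate constants taken from plots; mean K and SD from three readings, with half-life derived from these.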

[17] = Half life in phosphate buffer at pH 7.4; assay type: physicochemical; how it was run: as §3
[18] = Half life in Wistar rat small intestine homogenate; assay type: ADME, tissue-based
How it was run: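 Small intestine from an ether-anaesthetized male Wistar rat, homogenized with its contents and diluted to half with phosphate buffer pH 7.4. Prodrug stock 0.8 ml plus homogenate 0.2 ml, 37 °C for 4.5 h. Centrifuged and filtered, then UV read at 230 nm (prodrug) and 258 nm (diacerein) against phosphate buffer blank. First-order K averaged over three readings.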

Stomach = assay: Metabolic stability in Wistar rat stomach homogenate over 4.5 hrs; assay type: ADME, tissue-based; conditions: tissue homogenate
How it was run: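 Rat stomach homogenized with its contents and diluted to half with HCl buffer pH 1.2. Prodrug stock 100 μg/ml in HCl buffer; 0.8 ml stock plus 0.2 ml homogenate incubated at 37 °C. Samples centrifuged at 10,000 rpm, 4 °C, 10 min, then filtered. UV read at 232/259 nm against HCl buffer blank; quantified from calibration curves.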

Rattus norvegicus [19] = assay: Gastrointestinal toxicity against fasted Wistar rat assessed as ulcer index at 68 mg/kg, po (reference value: 1.78 +/- 0.6); assay type: organism-based; design: dose 68 mg/kg, route oral; conditions: in vivo
Rattus norvegicus [20] = assay: Antiarthritic activity in Wistar rat assessed as inhibition of FCA-induced mononuclear cell infiltration in synovial tissue of tibio-torsal joint at 6.8 mg/kg, po administered on day 13 post FCA-challenge measured on day 28 by hematoxylin and eosin staining method relative to control; assay type: functional, organism-based; design: dose 6.8 mg/kg; how it was run: as §2
Rattus norvegicus [21] = assay: Antiarthritic activity in Wistar rat assessed as inhibition of FCA-induced inflammatory cell infiltration in subcutaneous tissue of tibio-torsal joint at 6.8 mg/kg, po administered on day 13 post FCA-challenge measured on day 28 by hematoxylin and eosin staining method relative to control; assay type: functional, organism-based; design: dose 6.8 mg/kg; how it was run: as §2
[22] = Chemical stability in HCl buffer over 3 hrs at pH 1.2; conditions: pH 1.2, 3 h

Structure (SMILES): Cc1ccc(C(C)C)c(O)c1 [THYMOL]
inhibition in vivo at 2.04 mg/kg (Rattus norvegicus [1]): 9.1%
Activity (Rattus norvegicus [2]): Active
Activity (Rattus norvegicus [3]): inactive
UI (Rattus norvegicus [4]): 1.98
inhibition (Rattus norvegicus [5]): inactive

logD [10]: 0.46
Structure (SMILES): CC(=O)Oc1cccc2c1C(=O)c1c(OC(C)=O)cc(C(=O)O)cc1C2=O [DIACEREIN]
inhibition (Rattus norvegicus [6]): inactive
inhibition in vivo at 5 mg/kg (Rattus norvegicus [7]): 56.9%
Activity (Rattus norvegicus [8]): Active
Activity (Rattus norvegicus [9]): Active
UI (Rattus norvegicus [11]): 6.03

Stability [15]: Stable
Drug metabolism [16]: Active
logD [10]: 0.565
half-life [17]: 3.22 h
half-life [18]: 2.8 h
Stability (Stomach): Stable
Stability [22]: Stable
Structure (SMILES): CC(=O)Oc1cccc2c1C(=O)c1c(OC(C)=O)cc(C(=O)Oc3cc(C)ccc3C(C)C)cc1C2=O
inhibition in vivo at 6.8 mg/kg (Rattus norvegicus [12]): 78.9%
Activity (Rattus norvegicus [13]): Active
Activity (Rattus norvegicus [14]): Active
UI (Rattus norvegicus [19]): 4.17
inhibition (Rattus norvegicus [20]): inactive
inhibition (Rattus norvegicus [21]): Active

From ChEMBL document CHEMBL2311422, “Studies on synthesis, stability, release and pharmacodynamic profile of a novel diacerein-thymol prodrug” (Bioorg Med Chem Lett, 2013)
